Assay outcomes deposited in PubChem BioAssay by several laboratories.
T cruzi repl: inhibitors of intracellular T. cruzi growth, primary screen, luminescence, NIH3T3 host cells | T. cruzi beta-gal in NIH3T3, 90 h | inhibition, % (concentration not given with the values) | hit rate 1.4% among 300,000 | AID 1885, 2009;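 active means mean inhibition across valid replicates above about 55%, limit read from the data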;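 further: signal also drops with host cell toxicity which is not excluded here; 0% = plate median of DMSO wells and 100% = zero luminescence signal; higher percent means less beta-gal luminescence so fewer parasites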
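System: NIH/3T3 fibroblasts plus reporter T. cruzi. Medium: DMEM plus 2% FBS. Probe or stimulus: 5000 reporter trypomastigotes per well. Compound: single 50 nL compound addition per well in DMSO. Incubation: co-culture of at least 90 h after 3 h attachment. Detection: GalScreen β-gal luminescence, detergent lysis, 60 min. Evaluation: parasite load inhibition, %.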
KLF5 inh: KLF5 expression inhibitors, primary screen, DLD-1 cells, luminescence. DLD-1 KLF5 promoter-luciferase reporter. inhibition, % at 5 µM. hit rate 0.23% among 290,000. AID 1700, 2009;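 active means inhibition above a per-plate limit of that plate's mean compound inhibition plus 3 SD, cut at about 60% in these data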;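 further: 0% = DMSO wells and 100% = LY294002 at 200 µM; higher means less KLF5 promoter-driven luciferase light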
HIF act: HIF pathway transcriptional activators, primary screen, cell-based, U2OS HRE-luciferase, luminescence; U2OS HRE-luciferase reporter; normalized: DMSO 0%, desferrioxamine 100%; activation, % at 7.5 µM (by protocol); hit rate 0.32% among 300,000; AID 1910, 2009;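 active means mean activation of at least 10% of the iron chelator positive control signal, with at least half of replicates also reaching 10%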
A1 inh: caspase 3/7 activation in MEF A1-2A-BIM cells, primary screen, A1 inhibitor project, cell-based, luminescence, HTS. caspase activation, % (no concentration beside the values). hit rate 0.066% among 330,000. Caspase-Glo 3/7 luminescence, 3 h; percent of clofoctol response, vehicle zero;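 active means over half of replicate activation scores above 10%, or exactly half above 10 with the replicate mean above 10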
Beta apoptosis: inhibitors of cytokine-induced beta cell apoptosis, primary screen, luminescence; INS-1E cytokine-induced death, ATP luminescence, 48 h; percent of positive-control rescue, neutral wells zero; protection from apoptosis, % (concentration not given with the values); hit rate 0.8% among 300,000;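 active means Every replicate reaches about 75%, or at least half do and their mean reaches it too, limit read from the data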;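 further: 0% = cytokine-treated negative control wells and 100% = positive control rescue; higher means more ATP so stronger rescue from cytokine killing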
* marks the source's active call; other numbers are inactive results; x = not tested or not shown. Hits are enriched below; roughly 2.3% of the tested compounds scored in any of these assays.

SMILES	T cruzi repl	KLF5 inh	HIF act	A1 inh	Beta apoptosis
CCOc1ccc(-n2c(SCc3nc(-c4ccc(C)cc4)no3)nnc2-c2ccncc2)cc1	58*	-9	-1	0	0
CC(=O)NCCc1nc2cc(NC(=O)c3ccc([N+](=O)[O-])cc3)ccc2n1C	-7	-59	4	2	-2
CCOc1cccc(C(=O)N2CCCCC2c2cccnc2)c1 (centres undefined)	17	9	0	0	-7
Cc1ccnc(NC(=O)c2ccc([N+](=O)[O-])s2)c1	55*	-136	3	0	82*
CN(C)CCCN(C(=O)c1cccs1)c1nc2cc3c(cc2s1)OCO3	67*	-14	5	1	-7
CN1CCN(c2ccccc2NC(=O)c2ccc(-c3ccc(Br)cc3)o2)CC1	65*	9	1	-1	35
COc1cccc(/C=N/NC(=O)c2nc(-c3ccccc3)cc(-c3ccccc3)n2)c1O	6	11	11*	0	8
Cc1ccc(CCNC(=O)CNC(=S)N(Cc2ccccc2)Cc2cccnc2)cc1	72*	2	0	0	-11
O=C(/C=C\c1ccco1)Nc1nc(-c2ccccc2)cs1	14	-59	1	0	x
CC1(C)O[C@@H](CC(=O)O)[C@]23CO[C@H](C(=O)[C@]4(C)C2CC[C@@]2(C)[C@H](c5ccoc5)OC(=O)C5O[C@]524)[C@@H]13 (some centres undefined)	x	x	x	-1	-3
c1ccc(Nc2ccccc2)cc1	-1	x	0	2	-3
CCOC(=O)C1CCN(C(=O)c2cc(COc3ccc(F)cc3F)on2)CC1	-2	-109	2	-1	x
Cc1ccn2c(Nc3ccccc3C)c(-c3ccncc3)nc2c1	61*	-10	0	1	-46
CCOC(=O)c1cc(S(=O)(=O)Nc2ccc(OC)cc2OC)cn1C	8	-6	0	-1	6
Cc1cccc(-c2nc(Nc3ccc(N4CCOCC4)cc3)c3ccccc3n2)c1	56*	-39	0	0	3
N#Cc1c(N2CCCC(O)C2)nc(N)c2c(N)nc3c(c12)CC(=O)N3C12CC3CC(CC(C3)C1)C2 (centres undefined)	-1	8	-2	1	13
Brc1cccc(CN2CCN(c3ncccn3)CC2)c1	-4	-29	-1	-1	-4
O=C(CN(Cc1ccc(F)cc1)C(=O)CCC(=O)Nc1nccs1)NCc1ccccc1	2	-15	1	1	-1
O=C(CCC1CCCC1)Nc1ccc(C(=O)NCc2cccnc2)cc1	-49	-21	0	0	100*
N#Cc1ccc(CN2CCN(C(=O)CC(NC(=O)c3ccccc3)c3ccccc3)CC2)cc1 (centres undefined)	5	10	0	1	-3
O=C(Nc1cc(Cl)ccc1-n1cncn1)c1cc(S(=O)(=O)N2CCOCC2)ccc1F	9	-8	-1	1	-9
N#CC1(NC(=O)COC(=O)C23CC4CC(CC(O)(C4)C2)C3)CCCCC1	-5	-49	0	0	-1
COc1ccc(C)cc1Nc1n[n+](-c2ccccc2)c(-c2cc(OC)c(OC)cc2Br)s1	48	-19	0	-1	20
CCOC(=O)C1=C(c2ccccc2)Nc2ncnn2C1c1ccc(OC)c(OC)c1OC (centres undefined)	56*	-20	0	0	-13
COc1ccc(C2c3ccc4ccccc4c3Oc3ncn(CCN(C)C)c(=N)c32)cc1 (centres undefined)	59*	-12	1	-1	7
SMILES	T cruzi repl	KLF5 inh	HIF act	A1 inh	Beta apoptosis
COc1ccc(C)cc1NS(=O)(=O)c1ccc(NC(=O)CN(c2cc([N+](=O)[O-])ccc2C)S(C)(=O)=O)cc1	50	7	-1	1	112*
Cc1ccc2nc(N(CCCN(C)C)C(=O)c3ccc4c(c3)CCCC4)sc2c1	44	9	-2	0	-1
CCOC(=O)C1=C(CNCCOc2ccc(OC)cc2)NC(=O)NC1c1ccc2c(c1)OCO2 (centres undefined)	5	-26	0	-1	-2
COc1ccc(S(=O)(=O)NCC(c2cccnc2)N2CCN(Cc3ccccc3)CC2)cc1C (centres undefined)	57*	-13	0	1	4
COc1ccc(NC(=S)NC(NC(=O)c2cccc3ccccc23)C(Cl)(Cl)Cl)c([N+](=O)[O-])c1 (centres undefined)	68*	-35	0	0	7
Cc1cc(Cl)n2c(nc3cc(F)c(F)cc32)c1C#N	79*	0	9.5*	x	x
COc1cc2c3c(c1)C1(C(=O)N3C(C)(C)C=C2C)C(C#N)=C(N)Oc2cc(C)oc(=O)c21 (centres undefined)	44	-24	0	x	x
